How the values were obtained:
[1] = Drug metabolism in cynomolgus monkey liver microsomes assessed as formation of (2S,3S,4S,5R,6R)-3,4,5-trihydroxy-6-(5-(4-((6-methoxy-1-methyl-1H-benzo[d]imidazol-2-yl)methoxy)benzyl)-2,4-dioxothiazolidin-3-yl)tetrahydro-2H-pyran-2-carboxylic acid at 20 uM after 4 hrs by radio-HPLC/LC-MS/MS analysis in presence of UDPGA and UDPGA/SAM; assay type: ADME, Macaca fascicularis
[2] = Drug metabolism in cynomolgus monkey liver microsomes assessed as formation of 5-(4-((6-hydroxy-1-methyl-1H-benzo[d]imidazol-2-yl)methoxy)benzyl)thiazolidine-2,4-dione at 20 uM after 2 hrs by radio-HPLC/LC-MS/MS analysis in presence of NADPH-generating system and NADPH-generating system/SAM; assay type: ADME, Macaca fascicularis
Cytochrome P450 3A5 = Cytochrome P450 3A5 (Homo sapiens, UniProt P20815); experiment: Activity of human CYP3A5 expressed in microsomes isolated from baculovirus infected insect cell assessed as enzyme-mediated 2-hydroxy-3-(4-((6-methoxy-1-methyl-1H-benzo[d]imidazol-2-yl)methoxy)phenyl)propanamide formation at 20 uM after 2 hrs by radio-HPLC/LC-MS/MS analysis in presence of NADPH-generating system and NADPH-generating system/SAM; assay type: ADME
Outline: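 cDNA-expressed human CYP3A5 in baculovirus-insect-cell microsomes (1 mg/ml protein) was incubated with [¹⁴C]rivoglitazone (20 μM) in 50 mM potassium phosphate (pH 7.4) or 100 mM Tris-HCl (pH 7.5). NADPH-generating system: 2 mM NADP⁺, 20 mM glucose 6-phosphate, 2 units/ml G6PDH, 10 mM MgCl₂. Incubation ran 2 h at 37°C with shaking; insect-cell control supersomes served as control. Acetonitrile stop, supernatant concentrated, then radio-HPLC, LC-MS and LC-MS/MS.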

Liver microsome = experiment: Drug metabolism in human liver microsomes assessed as formation of 3-(4-((6-methoxy-1-methyl-1H-benzo[d]imidazol-2-yl)methoxy)phenyl)-2-(methylthio)propanamide at 20 uM after 2 hrs by radio-HPLC/LC-MS/MS analysis in presence of NADPH-generating system/SAM; assay type: ADME
[3] = Drug metabolism in rat hepatocytes assessed as formation of (2S,3S,4S,5R,6R)-3,4,5-trihydroxy-6-(5-(4-((6-methoxy-1-methyl-1H-benzo[d]imidazol-2-yl)methoxy)benzyl)-2,4-dioxothiazolidin-3-yl)tetrahydro-2H-pyran-2-carboxylic acid at 30 uM after 3 hrs by radio-HPLC/LC-MS/MS analysis; assay type: ADME, cell-based, Hepatocyte
Cytochrome P450 2C8 = target: T1, Cytochrome P450 2C8 (Homo sapiens, UniProt P10632); experiment: Activity of human CYP2C8 expressed in microsomes isolated from baculovirus infected insect cell assessed as enzyme-mediated 2-mercapto-3-(4-((6-methoxy-1-methyl-1H-benzo[d]imidazol-2-yl)methoxy)phenyl)propanamide formation at 20 uM after 2 hrs by radio-HPLC/LC-MS/MS analysis in presence of NADPH-generating system and NADPH-generating system/SAM; assay type: ADME
T1 sequence (P10632 whole entry): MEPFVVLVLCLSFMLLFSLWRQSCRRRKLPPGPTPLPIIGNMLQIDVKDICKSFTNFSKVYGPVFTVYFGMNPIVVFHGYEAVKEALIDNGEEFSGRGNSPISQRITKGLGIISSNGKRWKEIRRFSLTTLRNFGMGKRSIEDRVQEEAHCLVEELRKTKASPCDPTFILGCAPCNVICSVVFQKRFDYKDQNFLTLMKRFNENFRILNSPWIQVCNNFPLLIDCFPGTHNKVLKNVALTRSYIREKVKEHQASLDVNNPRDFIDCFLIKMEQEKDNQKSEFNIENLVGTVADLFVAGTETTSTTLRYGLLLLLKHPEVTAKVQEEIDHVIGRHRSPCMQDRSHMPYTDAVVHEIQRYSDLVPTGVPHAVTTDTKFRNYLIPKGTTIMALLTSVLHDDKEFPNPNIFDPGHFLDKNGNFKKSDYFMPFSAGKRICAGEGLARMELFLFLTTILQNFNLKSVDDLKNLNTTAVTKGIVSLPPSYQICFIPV
Outline: (§1)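 Baculovirus/insect-cell microsomes expressing single human CYPs, 1 mg/ml protein, with 50 mM potassium phosphate (pH 7.4) or 100 mM Tris-HCl (pH 7.5). NADPH-generating system: 2 mM NADP⁺, 20 mM glucose 6-phosphate, 2 units/ml G6PDH, 10 mM MgCl₂. [¹⁴C]rivoglitazone at 20 μM, 2 h at 37°C with shaking. Control used insect-cell control supersomes. Stopped with acetonitrile; supernatant concentrated under nitrogen; metabolites analysed by radio-HPLC, LC-MS and LC-MS/MS.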

Cytochrome P450 1A2 = target: T2, Cytochrome P450 1A2 (Homo sapiens, UniProt P05177); experiment: Activity of human CYP1A2 expressed in microsomes isolated from baculovirus infected insect cell assessed as enzyme-mediated 5-(4-((6-hydroxy-1-methyl-1H-benzo[d]imidazol-2-yl)methoxy)benzyl)thiazolidine-2,4-dione formation at 20 uM after 2 hrs by radio-HPLC/LC-MS/MS analysis in presence of NADPH-generating system and NADPH-generating system/SAM; assay type: ADME; outline: as §1
T2 sequence (P05177 whole entry): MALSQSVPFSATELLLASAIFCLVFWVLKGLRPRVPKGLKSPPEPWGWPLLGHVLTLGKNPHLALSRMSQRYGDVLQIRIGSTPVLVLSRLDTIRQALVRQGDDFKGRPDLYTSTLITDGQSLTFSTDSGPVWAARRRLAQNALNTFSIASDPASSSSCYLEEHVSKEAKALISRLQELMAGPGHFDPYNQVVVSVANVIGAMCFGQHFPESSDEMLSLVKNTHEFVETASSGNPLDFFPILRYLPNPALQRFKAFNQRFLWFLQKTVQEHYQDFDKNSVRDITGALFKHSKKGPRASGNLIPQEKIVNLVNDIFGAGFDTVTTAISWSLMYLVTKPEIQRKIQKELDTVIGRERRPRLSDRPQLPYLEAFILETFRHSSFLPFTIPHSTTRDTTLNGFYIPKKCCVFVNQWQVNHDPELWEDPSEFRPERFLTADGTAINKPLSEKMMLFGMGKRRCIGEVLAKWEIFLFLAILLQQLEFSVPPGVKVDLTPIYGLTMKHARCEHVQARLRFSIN

Measured: Drug metabolism

Chain of Cytochrome P450 3A5 (P20815 whole entry): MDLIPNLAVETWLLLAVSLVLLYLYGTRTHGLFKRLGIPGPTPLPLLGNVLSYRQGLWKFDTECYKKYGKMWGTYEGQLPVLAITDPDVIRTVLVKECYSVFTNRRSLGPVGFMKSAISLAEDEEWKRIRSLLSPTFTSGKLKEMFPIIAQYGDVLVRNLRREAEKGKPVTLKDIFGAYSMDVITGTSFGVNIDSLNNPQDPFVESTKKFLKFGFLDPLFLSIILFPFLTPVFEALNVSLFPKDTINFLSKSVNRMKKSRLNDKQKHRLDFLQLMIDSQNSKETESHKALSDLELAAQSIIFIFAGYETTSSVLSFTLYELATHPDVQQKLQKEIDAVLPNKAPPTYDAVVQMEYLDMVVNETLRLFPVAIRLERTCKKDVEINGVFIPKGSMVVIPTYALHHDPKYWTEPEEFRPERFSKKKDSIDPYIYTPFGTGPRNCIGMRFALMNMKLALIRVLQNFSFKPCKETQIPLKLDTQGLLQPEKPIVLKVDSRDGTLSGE

COc1ccc2nc(COc3ccc(C[14CH]4SC(=O)NC4=O)cc3)n(C)c2c1.Cl (racemic)
metabolite_detected: [1] | [2] | Cytochrome P450 3A5 | Liver microsome | [3] | Cytochrome P450 2C8 | Cytochrome P450 1A2

Reference: ChEMBL document CHEMBL3526048, “In vitro metabolism of rivoglitazone, a novel peroxisome proliferator-activated receptor γ agonist, in rat, monkey, and human liver microsomes and freshly isolated hepatocytes” (Drug Metab Dispos, 2011)
